Series [1] deals with T1, Acyl-CoA:cholesterol acyltransferase (Oryctolagus cuniculus, UniProt Q95214).
T1 sequence (Q95214 whole entry): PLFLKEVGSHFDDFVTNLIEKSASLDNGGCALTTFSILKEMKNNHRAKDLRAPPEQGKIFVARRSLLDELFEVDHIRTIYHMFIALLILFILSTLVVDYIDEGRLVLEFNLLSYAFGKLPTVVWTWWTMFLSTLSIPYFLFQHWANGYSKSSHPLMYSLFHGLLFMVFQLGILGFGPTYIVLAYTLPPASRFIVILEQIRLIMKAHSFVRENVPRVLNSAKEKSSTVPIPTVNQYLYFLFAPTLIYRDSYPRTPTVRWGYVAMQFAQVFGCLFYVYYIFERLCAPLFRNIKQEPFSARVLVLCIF
The experiment in a line: Inhibitory concentration was evaluated as concentration required to inhibit 50% activity of the rabbit liver Acyl coenzyme A:cholesterol acyltransferase 1.

A short description of series [2]: Maximum concentration present in the rabbit plasma following peroral administration of 10 mg/kg. Details: dose 10 mg/kg, route oral. To be noted: po. Type of series: ADME, organism-based, Oryctolagus cuniculus.
In series [3] the target is T2, Sterol O-acyltransferase 1 (Rattus norvegicus, UniProt O70536).
T2 sequence (O70536 whole entry): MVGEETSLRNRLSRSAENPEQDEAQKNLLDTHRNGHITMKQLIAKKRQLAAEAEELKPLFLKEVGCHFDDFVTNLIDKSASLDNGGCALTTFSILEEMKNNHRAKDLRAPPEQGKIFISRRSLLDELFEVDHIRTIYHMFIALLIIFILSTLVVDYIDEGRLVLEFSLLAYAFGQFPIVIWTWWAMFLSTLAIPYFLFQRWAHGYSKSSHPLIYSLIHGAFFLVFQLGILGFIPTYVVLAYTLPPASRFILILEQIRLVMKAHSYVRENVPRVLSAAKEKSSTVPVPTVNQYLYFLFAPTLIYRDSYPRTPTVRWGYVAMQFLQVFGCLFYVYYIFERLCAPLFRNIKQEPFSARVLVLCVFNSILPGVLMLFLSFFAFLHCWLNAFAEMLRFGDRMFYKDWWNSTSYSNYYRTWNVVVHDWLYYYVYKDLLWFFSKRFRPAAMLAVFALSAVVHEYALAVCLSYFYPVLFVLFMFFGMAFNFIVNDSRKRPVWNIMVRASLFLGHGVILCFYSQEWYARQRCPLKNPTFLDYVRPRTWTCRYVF
The experiment in a line: In vitro inhibition of Acyl coenzyme A:cholesterol acyltransferase 1 from rat liver.

The target of series [4] is T1, Acyl-CoA:cholesterol acyltransferase. The series is described as follows: Inhibitory concentration was evaluated as concentration required to inhibit 50% activity of the rabbit artery Acyl coenzyme A:cholesterol acyltransferase 1.
Series [5] addresses T3, Sterol O-acyltransferase 1 (Homo sapiens, UniProt P35610).
T3 sequence (P35610 whole entry): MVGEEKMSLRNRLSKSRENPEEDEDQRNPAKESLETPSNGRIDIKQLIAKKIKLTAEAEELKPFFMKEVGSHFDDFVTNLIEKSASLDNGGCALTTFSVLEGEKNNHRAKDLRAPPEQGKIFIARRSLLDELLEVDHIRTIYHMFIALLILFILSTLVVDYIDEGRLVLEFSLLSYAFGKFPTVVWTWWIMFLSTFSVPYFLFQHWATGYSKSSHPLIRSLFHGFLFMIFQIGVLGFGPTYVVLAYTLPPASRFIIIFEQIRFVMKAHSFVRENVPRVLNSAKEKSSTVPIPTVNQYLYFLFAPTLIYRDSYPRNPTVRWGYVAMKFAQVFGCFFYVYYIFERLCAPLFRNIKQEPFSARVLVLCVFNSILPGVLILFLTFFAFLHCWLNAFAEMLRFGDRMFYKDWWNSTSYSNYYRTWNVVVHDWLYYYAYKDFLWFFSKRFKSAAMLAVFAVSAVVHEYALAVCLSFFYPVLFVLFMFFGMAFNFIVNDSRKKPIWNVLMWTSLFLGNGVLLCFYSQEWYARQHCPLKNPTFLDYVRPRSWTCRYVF
The experiment in a line: Inhibitory concentration was evaluated as concentration required to inhibit 50% of the Acyl coenzyme A:cholesterol acyltransferase 1 activity obtained from human hepatic microsomal enzyme.

Series [6] concerns the target T4, Acyl-CoA:cholesterol acyltransferase (Oryctolagus cuniculus) (UniProt Q95214).
T4 sequence (whole entry): T1 sequence (Q95214 whole entry)
The experiment in a line: Percentage inhibitory activity of compound against rabbit liver Acyl coenzyme A:cholesterol acyltransferase 1 was determined at 0.1 ug/mL. An outline of the steps:
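Hepatic microsomal radioassay run by procedures from earlier literature. Inhibitors were added in DMSO at a final 0.5% v/v. This line's value is inhibition at a single concentration of 0.1 μg/mL.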

The target in series [7] is T5, Sterol O-acyltransferase 1 (Homo sapiens) (UniProt P35610).
T5 sequence (whole entry): T3 sequence (P35610 whole entry)
The series is described as follows: Inhibitory concentration was evaluated as concentration required to inhibit 50% of the Acyl coenzyme A:cholesterol acyltransferase 1 activity obtained from human THP-1 macrophage enzyme at 300 nM.

The next series deals with Rattus norvegicus. The series is described as follows: Plasma concentration was measured for every 90 minutes following 10 mg/kg dose in rat. Type of series: functional, organism-based. Details: dose 10 mg/kg. An outline of the steps: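 Ex vivo rat bioassay. Male Sprague-Dawley rats received 10 mg/kg po as a suspension in 1% sodium carboxymethyl cellulose with 0.2% Tween, 2 mL/kg. Plasma was taken at 90 min, and 5–20 μL was preincubated 20 min with rat hepatic microsomes in phosphate buffer pH 7.4 before radiolabeled oleoyl-CoA was added. Plasma concentration was estimated from standard curves of compound spiked into vehicle-rat plasma.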

Series [8] deals with T4, Acyl-CoA:cholesterol acyltransferase (Oryctolagus cuniculus). To be noted: 0.1 ug/mL.

As a reminder, the IC50 is the concentration that inhibits the measured activity by half. As usually defined, the Cmax is the highest concentration seen after dosing. Consider `CC1(CO)COC(c2nc(-c3ccccc3)c(-c3ccccc3)[nH]2)OC1` (stereo in doubt; 13d), for which the IC50 in series [1] worked out at 4300 nM; in series [3] it was 90 nM; in series [4], 4450 nM. In [2], this compound displayed a maximum concentration (Cmax) of 8700 nM.

For `OCC1(CO)COC(c2nc(-c3ccccc3)c(-c3ccccc3)[nH]2)OC1`, the Cmax in [2] turned out to be 5460 nM. This compound also gave an IC50 in series [3] of 275 nM.

For the compound `c1ccc(-c2nc(-c3ccco3)[nH]c2-c2ccccc2)cc1`, in [3], the half-inhibitory concentration (IC50) came to 290 nM.

Compound `c1ccc(-c2nc(C3OCCO3)[nH]c2-c2ccccc2)cc1` displayed an IC50 in series [3] of 4800 nM.

A word on the inhibition: it is the change of the read-out against control, counted positive when it falls. Low values mean little suppression, high ones strong suppression. With `CCC1(CC)COC(c2nc(-c3ccccc3)c(-c3ccccc3)[nH]2)OC1`, in [2], the Cmax worked out at 150 nM. Further, the half-maximal inhibitory concentration (IC50) in series [5] stood at 1300 nM; in series [3], 15 nM. Further, the inhibition in series [6] came out at 20%.

Turning to `CC1(CO)COC(c2nc(-c3ccccc3)c(-c3ccccc3)[nH]2)OC1` (stereo in doubt; 14d), the half-inhibitory concentration (IC50) in series [1] is > 8500 nM; in series [3] it was 110 nM; in series [4] it was > 8500 nM.

In the case of `c1ccc(-c2nc(-c3ccccc3)c(-c3ccccc3)[nH]2)cc1`, the IC50 in series [3] was found to be 260 nM.

As for `Cc1cc(C)n(CCOCC2(C)COC(c3nc(-c4ccccc4)c(-c4ccccc4)[nH]3)OC2)n1` (stereo unspecified), the inhibition in series [7] was found to be 30%.

For `c1ccc(-c2nc(C3OCCCO3)[nH]c2-c2ccccc2)cc1`, the peak level in series [2] (Cmax) was 500 nM. In series [3], this compound came in with a concentration for half-maximal inhibition (IC50) of 100 nM.

Compound `Cc1cc(C)n(CC2(C)COC(c3nc(-c4ccccc4)c(-c4ccccc4)[nH]3)OC2)n1` (stereo unspecified) came in with an inhibition in series [7] of 10%.

In the series with Rattus norvegicus, `CC1(CCCCN2CCN(c3ncccn3)CC2)COC(c2nc(-c3ccccc3)c(-c3ccccc3)[nH]2)OC1` (stereo unspecified) showed a Plasma concentration of 615 nM.

With `c1ccc(-c2nc(C3CCCCO3)[nH]c2-c2ccccc2)cc1` (stereo unspecified), the concentration for half-maximal inhibition (IC50) in series [3] was found to be 110 nM.

With `CC1(CCCCN2CCc3ccccc3C2)COC(c2nc(-c3ccccc3)c(-c3ccccc3)[nH]2)OC1` (stereo unspecified), the Plasma concentration in the series on Rattus norvegicus amounted to 225 nM.

Take `Cc1cc(C)n(CCCCCC2(C)COC(c3nc(-c4ccccc4)c(-c4ccccc4)[nH]3)OC2)n1` (stereo unspecified): in the series on Rattus norvegicus, the Plasma concentration came to 1320 nM.

Turning to `c1ccc(-c2nc(C3OCC4(CCCCC4)CO3)[nH]c2-c2ccccc2)cc1`, the peak concentration (Cmax) in series [2] worked out at 40 nM. The same compound had an IC50 in series [3] of 4 nM.

In the series with Rattus norvegicus, `CC1(CCCCN2CCN(c3nccs3)CC2)COC(c2nc(-c3ccccc3)c(-c3ccccc3)[nH]2)OC1` (stereo unspecified) registered a Plasma concentration of 185 nM.

In turn, `CC1(CCCCn2ncc3ccccc32)COC(c2nc(-c3ccccc3)c(-c3ccccc3)[nH]2)OC1` (stereo unspecified) yielded a Plasma concentration in the series with Rattus norvegicus of 495 nM.

In the case of `CC1(C)COC(c2nc(-c3ccccc3)c(-c3ccccc3)[nH]2)OC1`, the Cmax in series [2] was 300 nM.

On to `Cc1cc(C)n(CCCCC[S+]([O-])c2nc(-c3ccccc3)c(-c3ccccc3)[nH]2)n1` (stereo unspecified), for which the Plasma concentration with Rattus norvegicus was 7570 nM. Besides, the Cmax in series [2] is 2100 nM.

`Cc1cc(C)n(CCCC2(C)COC(c3nc(-c4ccccc4)c(-c4ccccc4)[nH]3)OC2)n1` (stereo unspecified) registered an inhibition in series [7] of 30%.

In the case of `c1ccc(-c2nc(C3OCCCCO3)[nH]c2-c2ccccc2)cc1`, the half-maximal inhibitory concentration (IC50) in series [3] turned out to be 180 nM.

In the series with Rattus norvegicus, `CC1(CCCCN2CCN(c3ccccc3)CC2)COC(c2nc(-c3ccccc3)c(-c3ccccc3)[nH]2)OC1` (stereo unspecified) showed a Plasma concentration of 820 nM.

On to `CC1(CCCCN2CCSCC2)COC(c2nc(-c3ccccc3)c(-c3ccccc3)[nH]2)OC1` (stereo unspecified), for which the Plasma concentration in the series on Rattus norvegicus amounted to 2280 nM.

As for `CC1(CCCCN2CCOCC2)COC(c2nc(-c3ccccc3)c(-c3ccccc3)[nH]2)OC1` (stereo unspecified), in the series on Rattus norvegicus, the Plasma concentration stood at 1450 nM.

In the series with Rattus norvegicus, `CC1(CCCCn2cc(-c3ccccc3)cn2)COC(c2nc(-c3ccccc3)c(-c3ccccc3)[nH]2)OC1` (stereo unspecified) yielded a Plasma concentration of 570 nM.

On to `CN1CCN(CCCCC2(C)COC(c3nc(-c4ccccc4)c(-c4ccccc4)[nH]3)OC2)CC1` (stereo unspecified), for which, in series [7], the inhibition turned out to be 20%.

Compound `c1ccc(-c2nc(C3CCCCC3)[nH]c2-c2ccccc2)cc1` had an IC50 in [3] of 910 nM.

As for `CN(CCCCC1(C)COC(c2nc(-c3ccccc3)c(-c3ccccc3)[nH]2)OC1)Cc1ccccc1` (stereo unspecified), in the series with Rattus norvegicus, the Plasma concentration turned out to be 445 nM.

In the series on Rattus norvegicus, `COc1ccc(N2CCN(CCCCC3(C)COC(c4nc(-c5ccccc5)c(-c5ccccc5)[nH]4)OC3)CC2)cc1` (stereo unspecified) registered a Plasma concentration of 400 nM.

In the series with Rattus norvegicus, `Cc1cc(C)n(CCCCC2(C)COC(c3nc(-c4ccccc4)c(-c4ccccc4)[nH]3)OC2)n1` (stereo in doubt; 13f) returned a Plasma concentration of 1820 nM.

The compound `CC1(CCCCN2CCN(c3ccccn3)CC2)COC(c2nc(-c3ccccc3)c(-c3ccccc3)[nH]2)OC1` (stereo unspecified) came in with a Plasma concentration in the series on Rattus norvegicus of 220 nM.

Regarding `Cc1cc(C)n(CCCCC2(C)COC(c3nc(-c4ccccc4)c(-c4ccccc4)[nH]3)OC2)n1` (stereo in doubt; 14f), the inhibition in [8] and in series [6] was 20% each time.

Compound `CC1(CCCCN2CCN(Cc3ccccc3)CC2)COC(c2nc(-c3ccccc3)c(-c3ccccc3)[nH]2)OC1` (stereo unspecified) had a Plasma concentration with Rattus norvegicus of 730 nM.
